From ChEMBL document CHEMBL2346548, “Design, synthesis, and structure-activity relationship studies of tryptanthrins as antitubercular agents” (J Nat Prod, 2013)
Values after ≈ are worked out from the molar mass of the structure shown.

Experiments:
[1] = Cmax in C57BL/6 mouse at 40 mg/kg, po formulated in 0.5% methylcellulose; format: ADME, organism-based; set-up: dose 40 mg/kg, route oral; conditions: in vivo
In short: (§1)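 Female C57BL/6 mice, single 40 mg/kg oral gavage; three mice per time point; plasma at 30 min to 24 h, LC-MS; noncompartmental parameters reported as means.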

[2] = Half life in C57BL/6 mouse at 40 mg/kg, po formulated in 0.5% methylcellulose; format: ADME, organism-based; set-up: dose 40 mg/kg, route oral; conditions: in vivo; in short: as §1
[3] = Tmax in C57BL/6 mouse at 40 mg/kg, po formulated in 0.5% methylcellulose; format: ADME, organism-based; set-up: dose 40 mg/kg, route oral; conditions: in vivo; in short: as §1
[4] = AUC (0 to infinity) in C57BL/6 mouse at 40 mg/kg, po formulated in 0.5% methylcellulose; format: ADME, organism-based; set-up: dose 40 mg/kg, route oral, time infinity; conditions: in vivo
[5] = Oral bioavailability in Sprague-Dawley rat at 20 mg/kg; format: ADME, organism-based; conditions: in vivo
[6] = Elimination half life in Sprague-Dawley rat at 5 mg/kg, iv; format: ADME, organism-based; set-up: dose 5 mg/kg, route intravenous; conditions: in vivo, read-out: beta t1/2 (converted)
In short: (§2)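 Male Sprague-Dawley rats (n = 3), single 5 mg/kg iv dose as solution in PEG300/DMSO 50:50; plasma sampled 0.083–24 h, LC-MS bioanalysis; noncompartmental analysis, means.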

[7] = Clearance in Sprague-Dawley rat at 5 mg/kg, iv; format: ADME, organism-based; set-up: dose 5 mg/kg, route intravenous; conditions: in vivo; in short: as §2
[8] = Volume of distribution in Sprague-Dawley rat at 5 mg/kg, iv; format: ADME, organism-based; set-up: dose 5 mg/kg, route intravenous; conditions: in vivo; in short: as §2
[9] = AUC (0 to infinity) in Sprague-Dawley rat at 5 mg/kg, iv; format: ADME, organism-based; set-up: time infinity, dose 5 mg/kg, route intravenous; conditions: plasma
[10] = Half life in Sprague-Dawley rat at 20 mg/kg, po; format: ADME, organism-based; set-up: dose 20 mg/kg, route oral; conditions: in vivo
[11] = Tmax in Sprague-Dawley rat at 20 mg/kg, po; format: ADME, organism-based; set-up: dose 20 mg/kg, route oral; conditions: in vivo
[12] = Cmax in Sprague-Dawley rat at 20 mg/kg, po; format: ADME, organism-based; set-up: dose 20 mg/kg, route oral; conditions: in vivo
[13] = AUC (0 to infinity) in Sprague-Dawley rat at 20 mg/kg, po; format: ADME, organism-based; set-up: time infinity, dose 20 mg/kg, route oral; conditions: plasma
[14] = Permeability across basolateral to apical side in human Caco2 cells incubated for 1 hr at 37 degC by HPLC-MS/MS method; format: ADME, cell-based; conditions: Caco-2
[15] = Permeability across apical to basolateral side in human Caco2 cells incubated for 1 hr at 37 degC by HPLC-MS/MS method; format: ADME, cell-based; conditions: Caco-2
In short: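 TC7 (Caco-2 subclone) monolayer; 10 μM compound in 1% DMSO in HBSS-MES pH 6.5 on apical donor side, basolateral receiver pH 7.4; shaken 1 h at 37 °C; receiver sampled, HPLC-MS/MS; duplicate means.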

[16] = Protein binding in human plasma at 10 uM incubated for 8 hrs at 37 degC by equilibrium dialysis method; format: ADME, cell-free; conditions: read-out: PPB (converted)
In short: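 Equilibrium dialysis: 10 μM compound in 1% DMSO in human plasma vs 0.05 M phosphate buffer pH 7.5 across 12–14 K cutoff membrane, at least 8 h at 37 °C; HPLC-photodiode detection at 230 nm; duplicate means.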

[17] = Metabolic stability in human liver microsomes assessed as parent compound remaining at 1 uM incubated for 1 hr by HPLC-MS/MS method; format: ADME, Microsome; conditions: read-out: Stability
In short: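 Pooled mixed-gender human liver microsomes (0.3 mg/mL protein), 1 μM compound with NADP-regenerating system in phosphate buffer pH 7.4, 1 h at 37 °C; parent measured at start and end by HPLC-MS/MS; duplicate means.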

[18] = Solubility in simulated gastric fluid at pH 1.5 by HPLC method; format: physicochemical
In short: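 Compound at 200 μM final in 2% DMSO in simulated gastric fluid, shaken 24 h at room temperature; HPLC-photodiode array detection at 230 nm; duplicate means.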

[19] = Solubility in simulated intestinal fluid at pH 7.6 by HPLC method; format: physicochemical
In short: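 Simulated intestinal fluid medium; each analogue 200 μM final in 2% DMSO, shaken 24 h at room temperature, then HPLC with photodiode array read at 230 nm; duplicate, means given.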

Vero = assay: Cytotoxicity against african green monkey Vero cells; format: cell-based, Chlorocebus sabaeus; conditions: Chlorocebus sabaeus, Vero; read-out: IC50
[20] = tested on: Mycobacterium tuberculosis; assay: Antitubercular activity against non-replicating Mycobacterium tuberculosis H37Rv incubated for 10 days by LORA method; format: functional; conditions: 240 h
In short: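 H37Rv carrying pFCA-luxAB was adapted to low oxygen by gradual self-depletion in a sealed, slowly stirred flask. It was then exposed to compounds for 10 days under anaerobic conditions. Cultures recovered for 28 h in ambient oxygen before n-decanal substrate was added and luminescence read. MIC was the lowest concentration giving a 90% reduction in luminescence versus untreated controls.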

[21] = tested on: Mycobacterium tuberculosis; assay: Antitubercular activity against Mycobacterium tuberculosis H37Rv incubated at 37 degC for 14 days in presence of 40% human serum by microplate alamar blue assay; format: functional; conditions: 336 h
In short: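 This is the MABA run in 7H9 broth containing 40% human serum. Compounds were 2-fold serially diluted, and wells were inoculated with H37Rv at 2 × 10⁵ CFU/mL. Incubation was at 37 °C for 14 days, then Alamar Blue was added. MIC was the lowest concentration preventing the blue-to-pink colour change.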

[22] = tested on: Mycobacterium tuberculosis; assay: Antitubercular activity against Mycobacterium tuberculosis H37Rv incubated at 37 degC for 7 days by microplate alamar blue assay; format: functional; conditions: Mycobacterium tuberculosis, H37Rv, 168 h
In short: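 Mtb H37Rv was grown in 7H9 broth with glycerol, Casitone, 10% OADC and 0.05% Tween 80 to OD600 0.4. Compounds were 2-fold serially diluted from DMSO stocks in 7H9, and wells were inoculated at 2 × 10⁵ CFU/mL. After 7 days at 37 °C, Alamar Blue was added and read after a further 24 h. MIC was the lowest concentration preventing the blue-to-pink change.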

[23] = Aqueous solubility in PBS buffer at pH 7.4 by HPLC method; format: physicochemical; conditions: PBS buffer, read-out: solubility
In short: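 Compound at 200 μM final in 2% DMSO in PBS pH 7.4, shaken 24 h at room temperature; quantified by HPLC with photodiode array detection at 230 nm; duplicate, mean reported.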

[24] = Efflux ratio in human Caco2 cells incubated for 1 hr at 37 degC by HPLC-MS/MS method; format: ADME, cell-based; conditions: Caco-2
[25] = tested on: Mycobacterium tuberculosis; assay: Antitubercular activity against Mycobacterium tuberculosis Erdman ATCC 35801 infected in C57BL/6 mouse assessed as viable bacterial load in spleen at 200 mg/kg twice daily through gavage 5 days per week for 4 weeks starting on 10th day post-infection (reference value: 4.79 +/- 0.21 log10CFU/spleen); format: functional
[26] = tested on: Mycobacterium tuberculosis; assay: Antitubercular activity against Mycobacterium tuberculosis Erdman ATCC 35801 infected in C57BL/6 mouse assessed as viable bacterial load in spleen at 200 mg/kg/day through gavage 5 days per week for 4 weeks starting on 10th day post-infection (reference value: 4.79 +/- 0.21 log10CFU/spleen); format: functional
[27] = tested on: Mycobacterium tuberculosis; assay: Antitubercular activity against Mycobacterium tuberculosis Erdman ATCC 35801 infected in C57BL/6 mouse assessed as viable bacterial load in lung at 200 mg/kg twice daily through gavage 5 days per week for 4 weeks starting on 10th day post-infection (reference value: 6.49 +/- 0.10 log10CFU/lung); format: functional
[28] = tested on: Mycobacterium tuberculosis; assay: Antitubercular activity against Mycobacterium tuberculosis Erdman ATCC 35801 infected in C57BL/6 mouse assessed as viable bacterial load in lung at 200 mg/kg/day through gavage 5 days per week for 4 weeks starting on 10th day post-infection (reference value: 6.49 +/- 0.10 log10CFU/lung); format: functional
Salmonella typhimurium [29] = assay: Toxicity in Salmonella typhimurium TA100 assessed as compound level per well causing cytotoxicity at 0.25 to 240 ug/well in absence of rat liver S9 fraction; format: organism-based; conditions: salmonella enterica subsp. enterica serovar typhimurium
In short: (§3)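 MicroAmes: strains preincubated with or without Aroclor-induced rat liver S9, duplicate wells, six concentrations 0.25–250 μg equivalents/well; DMSO vehicle, 4-nitroquinoline-N-oxide (−S9) and 2-aminoanthracene (+S9) positive controls; revertant colonies counted; cytotoxicity noted as reduced revertants or background lawn; precipitation recorded.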

Salmonella typhimurium [30] = assay: Toxicity in Salmonella typhimurium TA100 assessed as compound level per well causing cytotoxicity at 0.25 to 240 ug/well in presence of rat liver S9 fraction; format: organism-based; conditions: salmonella enterica subsp. enterica serovar typhimurium; in short: as §3
Salmonella typhimurium [31] = assay: Mutagenicity in Salmonella typhimurium TA100 assessed as mean revertant colonies at 0.25 to 240 ug/well in presence of rat liver S9 fraction; format: toxicity, organism-based; conditions: salmonella enterica subsp. enterica serovar typhimurium; in short: as §3
Salmonella typhimurium [32] = assay: Mutagenicity in Salmonella typhimurium TA100 assessed as mean revertant colonies at 0.25 to 240 ug/well in absence of rat liver S9 fraction; format: toxicity, organism-based; conditions: salmonella enterica subsp. enterica serovar typhimurium; in short: as §3
Salmonella typhimurium [33] = assay: Mutagenicity in Salmonella typhimurium TA98 assessed as mean revertant colonies at 0.25 to 240 ug/well in presence of rat liver S9 fraction; format: toxicity, organism-based; conditions: salmonella enterica subsp. enterica serovar typhimurium; in short: as §3
Salmonella typhimurium [34] = assay: Mutagenicity in Salmonella typhimurium TA98 assessed as mean revertant colonies at 0.25 to 240 ug/well in absence of rat liver S9 fraction; format: toxicity, organism-based; conditions: salmonella enterica subsp. enterica serovar typhimurium; in short: as §3
[35] = Cmax in C57BL/6 mouse at 40 mg/kg, po formulated in 30% HP-beta-CD; format: ADME, organism-based; set-up: dose 40 mg/kg, route oral; conditions: in vivo; in short: as §1
[36] = Tmax in C57BL/6 mouse at 40 mg/kg, po formulated in 30% HP-beta-CD; format: ADME, organism-based; set-up: dose 40 mg/kg, route oral; conditions: in vivo; in short: as §1
[37] = AUC (0 to infinity) in C57BL/6 mouse at 40 mg/kg, po formulated in 30% HP-beta-CD; format: ADME, organism-based; set-up: time infinity, dose 40 mg/kg, route oral; conditions: plasma
[38] = Cmax in C57BL/6 mouse at 40 mg/kg, po; format: ADME, organism-based; set-up: dose 40 mg/kg, route oral; conditions: in vivo; in short: as §1
[39] = AUC (0 to infinity) in C57BL/6 mouse at 40 mg/kg, po; format: ADME, organism-based; set-up: dose 40 mg/kg, route oral, time infinity; conditions: plasma
[40] = Tmax in C57BL/6 mouse at 40 mg/kg, po; format: ADME, organism-based; set-up: dose 40 mg/kg, route oral; conditions: in vivo; in short: as §1

Compound | bioavailability [5] [%] | half-life [6] [h] | clearance [7] [mL/min/kg] | Vd [8] [L/kg] | AUC(0-inf) [9] [ng·h/mL] | half-life [10] [h] | Tmax [11] [h] | Cmax [12] [ng/mL] | AUC(0-inf) [13] [ng·h/mL] | Papp B→A at 1 h [14] [×10⁻⁶ cm/s] | Papp A→B at 1 h [15] [×10⁻⁶ cm/s] | fraction unbound at 8 h, 10 µM [16] | remaining at 1 h, 1 µM [17] [%] | solubility [18] [µM] | solubility [19] [µM] | IC50 (Vero) [µg/mL] | MIC90 [20] [µg/mL] | MIC [21] [µg/mL] | MIC [22] [µg/mL] | solubility [23] [µM] | other results
O=C1c2ccccc2-n2c1nc1c(c2=O)CCCC1 | 30.1 | 3.98 | 5.67 | 1.62 | 16500 | 6.29 | 4.67 | 2030 | 19900 | 52.4 | 85.4 | 0.043 | 18 | 53 (≈ 13.4 µg/mL) | 73.4 (≈ 18.5 µg/mL) | 8.7 (≈ 34.5 µM) | 10.5 (≈ 41.6 µM) | 1 | 0.5 (≈ 1.98 µM) | 54.9 (≈ 13.8 µg/mL) | Cmax [1]: 1930 ng/mL; half-life [2]: 4.99 h; Tmax [3]: 1.5 h; AUC(0-inf) [4]: 5280 ng·h/mL; efflux ratio at 1 h [24]: > 1; log10cfu [25]: 4.89; log10cfu [26]: 4.88; log10cfu [27]: 6.6; log10cfu [28]: 6.5; Activity (Salmonella typhimurium [29]): >= 25 ug; Activity (Salmonella typhimurium [30]): >= 25 ug; Activity (Salmonella typhimurium [31]): Non-toxic; Activity (Salmonella typhimurium [32]): Non-toxic; Activity (Salmonella typhimurium [33]): Non-toxic; Activity (Salmonella typhimurium [34]): Non-toxic; Cmax [35]: 2260 ng/mL; Tmax [36]: 0.5 h; AUC(0-inf) [37]: 2570 ng·h/mL
O=C1c2cc(C(=O)N3CCCCC3)ccc2-n2c1nc1ccccc1c2=O | 3.16 | 0.88 | 81 | 6.21 | 1070 | 7.34 | 1 | 30 | 140 | 26 | 59.9 | 0.011 | 105 | 10.2 (≈ 3.67 µg/mL) | 27.5 (≈ 9.88 µg/mL) | > 10 | > 10 | 2 | 0.25 (≈ 0.696 µM) | 16.3 (≈ 5.86 µg/mL) | Cmax [38]: 112 ng/mL; AUC(0-inf) [39]: 1300 ng·h/mL; Tmax [40]: 2 h; efflux ratio at 1 h [24]: > 1
